The record followed here is ChEMBL document CHEMBL3352013, “The design and synthesis of potent and selective inhibitors of Trypanosoma brucei glycogen synthase kinase 3 for the treatment of human african trypanosomiasis” (J Med Chem, 2014).

In the first experiment the target is Glycogen synthase kinase-3 (Homo sapiens, UniProt P49840+P49841). Description: Inhibition of human GSK3 using biotinylated GSP2 substrate by flashplate assay. Type of experiment: protein assay.
Conditions: not given
The molecule `COc1cccc(OC)c1C(=O)Nc1c[nH]nc1C(=O)NCc1ccccn1` registered an IC50 of 0.32 µM.
`COc1cc(OC)c(C(=O)Nc2c[nH]nc2C(=O)N[C@H]2CC[C@H](OC)CC2)c(OC)c1` showed a half-maximal inhibitory concentration (IC50) of 0.09 µM.
`COCCNC(=O)c1n[nH]cc1NC(=O)c1c(OC)cccc1OC` displayed an IC50 of 0.3 µM.
In the case of `COc1cccc(OC)c1C(=O)Nc1c[nH]nc1C(=O)NCCN1CCCC1`, the half-maximal inhibitory concentration (IC50) was found to be 0.66 µM.
For the molecule `COc1cccc(OC)c1C(=O)Nc1c[nH]nc1C(=O)Nc1ccccc1`, the IC50 was determined as 0.07 µM.
Still for that read-out and setting: with `COc1cccc(OC)c1C(=O)Nc1c[nH]nc1C(=O)NC1CCC1` the figure was 0.08 µM; with `COc1cccc(OC)c1C(=O)Nc1c[nH]nc1C(=O)NCc1ncccc1C`, 0.87 µM.
`COc1cccc(OC)c1C(=O)Nc1c[nH]nc1C(=O)N[C@H]1CC[C@H](O)CC1` displayed a half-maximal inhibitory concentration (IC50) of 0.07 µM.
`COc1cccc(OC)c1C(=O)Nc1c[nH]nc1C(=O)Nc1ccncc1`: the IC50 was 0.12 µM.
With `CO[C@H]1CC[C@H](NC(=O)c2n[nH]cc2NC(=O)c2ncoc2-c2ccccc2)CC1`, the IC50 is 0.005 µM.
Regarding `COc1cccc(OC)c1C(=O)Nc1c[nH]nc1C(=O)NC1CCCCC1`, the IC50 came to 0.05 µM.
For `COc1ccccc1CC(=O)Nc1c[nH]nc1C(=O)N[C@H]1CC[C@H](OC)CC1`, the IC50 amounted to 0.21 µM.

System in the next experiment: not listed separately
As to the kind of experiment: Inhibition of Trypanosoma brucei GSK3 using biotinylated GSP2 substrate by flashplate assay.
Conditions: not given
The method, boiled down: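 Radiometric Flashplate assay: 2.5 nM TbGSK3 short, 1 μM biotinylated GSP2, 1 μM ATP plus [γ-33P]-ATP. 10-point titration 30 μM to 0.3 nM final, 1% DMSO. IC50 averaged over two or more experiments; standard GW8510 used for reproducibility (MSR).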
Take `COc1cccc(OC)c1C(=O)Nc1c[nH]nc1C(=O)NCc1ccccn1`: the half-maximal inhibitory concentration (IC50) was determined as 0.015 µM.
Same read-out and setting: to `COc1cc(OC)c(C(=O)Nc2c[nH]nc2C(=O)N[C@H]2CC[C@H](OC)CC2)c(OC)c1` belongs 0.003 µM; to `COCCNC(=O)c1n[nH]cc1NC(=O)c1c(OC)cccc1OC`, 0.034 µM; to `COc1cccc(OC)c1C(=O)Nc1c[nH]nc1C(=O)NCCN1CCCC1`, 0.32 µM.
For `COc1cccc(OC)c1C(=O)Nc1c[nH]nc1C(=O)Nc1ccccc1`, the midpoint of inhibition, the IC50, lay at 0.006 µM.
On to `COc1cccc(OC)c1C(=O)Nc1c[nH]nc1C(=O)NC1CCC1`, for which the 50% inhibitory concentration (IC50) was 0.008 µM.
With `COc1cccc(OC)c1C(=O)Nc1c[nH]nc1C(=O)NCc1ncccc1C`, the IC50 worked out at 0.14 µM.
In the case of `COc1cccc(OC)c1C(=O)Nc1c[nH]nc1C(=O)N[C@H]1CC[C@H](O)CC1`, the IC50 was 0.002 µM.
The same measure, in the same setting: with `COc1cccc(OC)c1C(=O)Nc1c[nH]nc1C(=O)Nc1ccncc1` the figure was 0.004 µM; with `CO[C@H]1CC[C@H](NC(=O)c2n[nH]cc2NC(=O)c2ncoc2-c2ccccc2)CC1`, 0.92 µM; with `COc1cccc(OC)c1C(=O)Nc1c[nH]nc1C(=O)NC1CCCCC1`, 0.001 µM.
On the same count and under the same terms, with `COc1ccccc1CC(=O)Nc1c[nH]nc1C(=O)N[C@H]1CC[C@H](OC)CC1` the figure was 0.5 µM.

System in a further experiment: not listed separately
Description: Selectivity ratio, ratio of IC50 for human GSK3 to IC50 Trypanosoma brucei GSK3.
Conditions: not given
Regarding `COc1cccc(OC)c1C(=O)Nc1c[nH]nc1C(=O)NCc1ccccn1`, the Ratio IC50 stood at 21.
On to `COc1cc(OC)c(C(=O)Nc2c[nH]nc2C(=O)N[C@H]2CC[C@H](OC)CC2)c(OC)c1`, for which the Ratio IC50 was determined as 30.
Same read-out and setting: to `COCCNC(=O)c1n[nH]cc1NC(=O)c1c(OC)cccc1OC` belongs 8.8; to `COc1cccc(OC)c1C(=O)Nc1c[nH]nc1C(=O)NCCN1CCCC1`, 2.1.
Still for that read-out and setting: with `COc1cccc(OC)c1C(=O)Nc1c[nH]nc1C(=O)Nc1ccccc1` the figure was 12.
In the case of `COc1cccc(OC)c1C(=O)Nc1c[nH]nc1C(=O)NC1CCC1`, the Ratio IC50 turned out to be 10.
On the same count and under the same terms, to `COc1cccc(OC)c1C(=O)Nc1c[nH]nc1C(=O)NCc1ncccc1C` belongs 6.2.
Same read-out and setting: with `COc1cccc(OC)c1C(=O)Nc1c[nH]nc1C(=O)N[C@H]1CC[C@H](O)CC1` the figure was 35; with `COc1cccc(OC)c1C(=O)Nc1c[nH]nc1C(=O)Nc1ccncc1`, 30; with `CO[C@H]1CC[C@H](NC(=O)c2n[nH]cc2NC(=O)c2ncoc2-c2ccccc2)CC1`, 0.0058.
For `COc1cccc(OC)c1C(=O)Nc1c[nH]nc1C(=O)NC1CCCCC1`, the Ratio IC50 is 50.
As for `COc1ccccc1CC(=O)Nc1c[nH]nc1C(=O)N[C@H]1CC[C@H](OC)CC1`, the Ratio IC50 is 0.42.

In a further experiment the target is CDK2/Cyclin A2 (Homo sapiens, UniProt P24941). Description: Inhibition of human CDK2/cyclin A using Biotin-C6-PKTPKKAKKL substrate. Type of experiment: protein-complex assay.
Conditions: not given
For the molecule `COc1cccc(OC)c1C(=O)Nc1c[nH]nc1C(=O)NCc1ccccn1`, the half-inhibitory concentration (IC50) was more than 10 µM.
In the case of `COc1cc(OC)c(C(=O)Nc2c[nH]nc2C(=O)N[C@H]2CC[C@H](OC)CC2)c(OC)c1`, half-maximal inhibition (IC50) required 3.1 µM.
In turn, `COCCNC(=O)c1n[nH]cc1NC(=O)c1c(OC)cccc1OC` displayed an IC50 of more than 10 µM.
The same measure, in the same setting: to `COc1cccc(OC)c1C(=O)Nc1c[nH]nc1C(=O)NCCN1CCCC1` belongs more than 10 µM.
The same measure, in the same setting: to `COc1cccc(OC)c1C(=O)Nc1c[nH]nc1C(=O)Nc1ccccc1` belongs 4.3 µM; to `COc1cccc(OC)c1C(=O)Nc1c[nH]nc1C(=O)NC1CCC1`, 2.4 µM; to `COc1cccc(OC)c1C(=O)Nc1c[nH]nc1C(=O)NCc1ncccc1C`, more than 10 µM.
`COc1cccc(OC)c1C(=O)Nc1c[nH]nc1C(=O)N[C@H]1CC[C@H](O)CC1` registered a half-maximal inhibitory concentration (IC50) of 1.6 µM.
`COc1cccc(OC)c1C(=O)Nc1c[nH]nc1C(=O)Nc1ccncc1` came in with a half-maximal inhibitory concentration (IC50) of 1.3 µM.
Still for that read-out and setting: to `CO[C@H]1CC[C@H](NC(=O)c2n[nH]cc2NC(=O)c2ncoc2-c2ccccc2)CC1` belongs 22 µM; to `COc1cccc(OC)c1C(=O)Nc1c[nH]nc1C(=O)NC1CCCCC1`, 1.2 µM.
On to `COc1ccccc1CC(=O)Nc1c[nH]nc1C(=O)N[C@H]1CC[C@H](OC)CC1`, for which the IC50 stood at 0.85 µM.

System in a further experiment: not listed separately
As to the kind of experiment: Selectivity ratio, ratio of IC50 for human CDK2/cyclin A to IC50 for Trypanosoma brucei GSK3.
Conditions: not given
As for `COc1cccc(OC)c1C(=O)Nc1c[nH]nc1C(=O)NCc1ccccn1`, the Ratio IC50 is more than 670.
The same measure, in the same setting: with `COc1cc(OC)c(C(=O)Nc2c[nH]nc2C(=O)N[C@H]2CC[C@H](OC)CC2)c(OC)c1` the figure was 1000.
As for `COCCNC(=O)c1n[nH]cc1NC(=O)c1c(OC)cccc1OC`, the Ratio IC50 was more than 290.
The same measure, in the same setting: with `COc1cccc(OC)c1C(=O)Nc1c[nH]nc1C(=O)NCCN1CCCC1` the figure was more than 31; with `COc1cccc(OC)c1C(=O)Nc1c[nH]nc1C(=O)Nc1ccccc1`, 720; with `COc1cccc(OC)c1C(=O)Nc1c[nH]nc1C(=O)NC1CCC1`, 300.
With `COc1cccc(OC)c1C(=O)Nc1c[nH]nc1C(=O)NCc1ncccc1C`, the Ratio IC50 is more than 71.
Same read-out and setting: with `COc1cccc(OC)c1C(=O)Nc1c[nH]nc1C(=O)N[C@H]1CC[C@H](O)CC1` the figure was 800; with `COc1cccc(OC)c1C(=O)Nc1c[nH]nc1C(=O)Nc1ccncc1`, 330.
On the same count and under the same terms, to `CO[C@H]1CC[C@H](NC(=O)c2n[nH]cc2NC(=O)c2ncoc2-c2ccccc2)CC1` belongs 24; to `COc1cccc(OC)c1C(=O)Nc1c[nH]nc1C(=O)NC1CCCCC1`, 1200; to `COc1ccccc1CC(=O)Nc1c[nH]nc1C(=O)N[C@H]1CC[C@H](OC)CC1`, 1.7.

The subject of the next experiment is Trypanosoma brucei brucei. Description: Trypanocidal activity against bloodstream stage of Trypanosoma brucei brucei assessed as inhibition of proliferation after 72 hrs. Type of experiment: functional, organism-based.
Conditions: not given
An outline of the steps:
(§1)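 Resazurin viability assay: 2 × 10³ cells/well (MRC5 in MEM + 10% FBS; bloodstream-form T. b. brucei in appropriate medium), compounds 50 μM to 0.5 nM, 37 °C, 5% CO₂ for 69 h, then resazurin 50 μM final for further 4 h; fluorescence read. Concentration giving 50% growth inhibition over 72 h; average of two or more experiments.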
On to `COc1cccc(OC)c1C(=O)Nc1c[nH]nc1C(=O)NCc1ccccn1`, for which the EC50 turned out to be 20 µM.
The same measure, in the same setting: to `COc1cc(OC)c(C(=O)Nc2c[nH]nc2C(=O)N[C@H]2CC[C@H](OC)CC2)c(OC)c1` belongs 5.9 µM; to `COCCNC(=O)c1n[nH]cc1NC(=O)c1c(OC)cccc1OC`, 43 µM; to `COc1cccc(OC)c1C(=O)Nc1c[nH]nc1C(=O)NCCN1CCCC1`, more than 50 µM.
Take `COc1cccc(OC)c1C(=O)Nc1c[nH]nc1C(=O)Nc1ccccc1`: the EC50 was found to be 11.5 µM.
The same measure, in the same setting: to `COc1cccc(OC)c1C(=O)Nc1c[nH]nc1C(=O)NC1CCC1` belongs 12 µM; to `COc1cccc(OC)c1C(=O)Nc1c[nH]nc1C(=O)NCc1ncccc1C`, more than 50 µM.
Regarding `COc1cccc(OC)c1C(=O)Nc1c[nH]nc1C(=O)N[C@H]1CC[C@H](O)CC1`, the 50% effective concentration (EC50) was determined as 6.4 µM.
Take `COc1cccc(OC)c1C(=O)Nc1c[nH]nc1C(=O)Nc1ccncc1`: the concentration for a half-maximal effect (EC50) worked out at 8.2 µM.
The same measure, in the same setting: to `CO[C@H]1CC[C@H](NC(=O)c2n[nH]cc2NC(=O)c2ncoc2-c2ccccc2)CC1` belongs more than 50 µM; to `COc1cccc(OC)c1C(=O)Nc1c[nH]nc1C(=O)NC1CCCCC1`, 4.1 µM; to `COc1ccccc1CC(=O)Nc1c[nH]nc1C(=O)N[C@H]1CC[C@H](OC)CC1`, 22 µM.

In a further experiment the test system is MRC5. As to the kind of experiment: Cytotoxicity against human MRC5 cells assessed as growth inhibition after 72 hrs. Type of experiment: cell-based. The note with it: MRC5, 72 h. An outline of the steps: as §1
As for `COc1cccc(OC)c1C(=O)Nc1c[nH]nc1C(=O)NCc1ccccn1`, the concentration giving a half-maximal response (EC50) was more than 50 µM.
On the same count and under the same terms, with `COc1cc(OC)c(C(=O)Nc2c[nH]nc2C(=O)N[C@H]2CC[C@H](OC)CC2)c(OC)c1` the figure was more than 50 µM; with `COCCNC(=O)c1n[nH]cc1NC(=O)c1c(OC)cccc1OC`, more than 50 µM; with `COc1cccc(OC)c1C(=O)Nc1c[nH]nc1C(=O)NCCN1CCCC1`, more than 50 µM.
As for `COc1cccc(OC)c1C(=O)Nc1c[nH]nc1C(=O)Nc1ccccc1`, the EC50 is more than 50 µM.
`COc1cccc(OC)c1C(=O)Nc1c[nH]nc1C(=O)NC1CCC1`: the concentration giving a half-maximal response (EC50) is more than 50 µM.
On to `COc1cccc(OC)c1C(=O)Nc1c[nH]nc1C(=O)NCc1ncccc1C`, for which the 50% effective concentration (EC50) is more than 50 µM.
Turning to `COc1cccc(OC)c1C(=O)Nc1c[nH]nc1C(=O)N[C@H]1CC[C@H](O)CC1`, the concentration for a half-maximal effect (EC50) was 34 µM.
Same read-out and setting: to `COc1cccc(OC)c1C(=O)Nc1c[nH]nc1C(=O)Nc1ccncc1` belongs more than 50 µM; to `CO[C@H]1CC[C@H](NC(=O)c2n[nH]cc2NC(=O)c2ncoc2-c2ccccc2)CC1`, 28 µM; to `COc1cccc(OC)c1C(=O)Nc1c[nH]nc1C(=O)NC1CCCCC1`, 35 µM.
For the molecule `COc1ccccc1CC(=O)Nc1c[nH]nc1C(=O)N[C@H]1CC[C@H](OC)CC1`, the EC50 was 40 µM.
